Bioassay records deposited in PubChem BioAssay by several laboratories.
HSF1 inh: HSF1 inhibitors in luciferase reporter cells, primary screen, cell-based, NIH3T3, luminescence; actives 0.77% (n = 300,000); activity change, negative = inhibition, % at 7.5 µM (by protocol); NIH3T3-HGL HSE-luciferase, MG132-induced, luminescence 8 h; hits give low values;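 active means more than half of replicate wells show activity change below -50%, luminescence cut by over half; inconclusive means some wells, but at most half, below -50%; inactive means no replicate well below -50%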;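 further: luciferase reports HSF-1 transcriptional activity via heat shock element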
NS3 helicase inh: inhibitors of HCV NS3 helicase, primary screen, biochemical, Cy5 molecular beacon fluorescence; Hepatitis C virus NS3 helicase; NS3 helicase DNA unwinding; inhibition, % at 10.9 µM; actives 0.56% (n = 290,000); AID 1800, 2009;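 active means inhibition above the mean of all tested compounds plus 3 SD, set per campaign, cut at about 35% in these data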
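test system = hepatitis C virus NS3 helicase domain fragment enzyme | reagent = annealed dual-labelled DNA beacon duplex, ATP-started | times = 1 h at 25 °C | detection = Cy5 fluorescence, 0 and 60 min reads | read-out basis = percent inhibition from t60/t0 fluorescence ratio | control set = DMSO and thioflavine S | replication = one well per compound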
HSF1 activator: HSF-1 activators, primary screen, NIH3T3-HGL cells, MG132 stress, luminescence, single point; AID 504408, 2011; NIH3T3-HGL HSF-1 luciferase reporter, 8 h; 100% = twice DMSO control signal; actives 1.7% (n = 300,000); activation, % at 9 µM;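 active means mean replicate activation of at least 50% with a set share of replicates each reaching 50%; inconclusive means only one of those two conditions met; inactive means mean below 50% and too few replicates reaching it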
Lipid droplet: inhibitors of hepatocyte lipid droplet formation, primary screen, imaging, high-throughput imaging, BODIPY stain; AML12 mouse hepatocytes, oleate lipid droplets; inhibition, % at 6.5 µM; actives 0.4% (n = 240,000); AID 1656, 2009;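 active means lipid droplet intensity inhibited by at least 50%, with more than 500 cells counted; inconclusive means wells with under 300 cells, treated as cytotoxic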
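Test system: AML12 mouse liver cells; schedule: overnight exposure; technique: high-content imaging of BODIPY-stained droplets and DAPI nuclei; read-out: % inhibition of corrected integrated BODIPY droplet signal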
HSP90 refold inh: HSP90 inhibitors, primary screen, cell lysate, luminescence. Rabbit reticulocyte lysate, luciferase refolding luminescence, 3 h. actives 0.91% (n = 290,000). inhibition, % at 5.6 µM;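 active means inhibition above the screen-wide mean plus 3 SD, computed separately per campaign, cut at about 16% in these data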;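 further: inhibitors lower the luminescence because luciferase stays unfolded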
Numbers stand for hits. Shown are actives, neighbours in structure and some others; about 3.8% of the full set was active somewhere.

`Cn1cc([N+](=O)[O-])c(C(=O)Nc2ccc(Br)cn2)n1` gave HSF1 inh inactive, NS3 helicase inh inactive, HSF1 activator 53.4 and HSP90 refold inh inactive.
For Cc1ccccc1NS(=O)(=O)c1ccc(NS(=O)(=O)c2cccs2)cc1 the results were HSF1 inh inactive, NS3 helicase inh inactive, HSF1 activator inactive, Lipid droplet inactive and HSP90 refold inh inactive.
Screening O=C(O)c1cccc(NC(=O)c2ccc3c(c2)C(=O)N(CC2CCCO2)C3=O)c1 (stereo not drawn) returned HSF1 inh inactive, NS3 helicase inh inactive, HSF1 activator inactive, Lipid droplet inactive and HSP90 refold inh 17.
Screening CC(=O)c1ccc(Nc2c3c(nc4ccccc24)CCCC3)cc1 returned HSF1 inh inactive, NS3 helicase inh inactive, HSF1 activator 66, Lipid droplet inactive and HSP90 refold inh inactive.
`O=C(NCCN1CCOCC1)c1ccc(N2CCCC2)c([N+](=O)[O-])c1` gave HSF1 inh inactive, NS3 helicase inh inactive, HSF1 activator inactive, Lipid droplet inactive and HSP90 refold inh inactive.
COc1ccc(CCNc2oc(-c3ccccc3OC)nc2C#N)cc1 was read as HSF1 inh inactive, NS3 helicase inh inactive, HSF1 activator 95, Lipid droplet inactive and HSP90 refold inh inactive.
Screening Cc1cc(C)c(C#N)c(SCc2ccc([N+](=O)[O-])cc2)n1 returned HSF1 inh inactive, NS3 helicase inh inactive, HSF1 activator 53, Lipid droplet inactive and HSP90 refold inh inactive.
CN(C)S(=O)(=O)c1ccc(C(=O)OCC(=O)Nc2ccccc2OC(F)F)cc1 was read as HSF1 inh inactive, NS3 helicase inh inactive, HSF1 activator inactive, Lipid droplet inactive and HSP90 refold inh inactive.
`COc1ccccc1OCCCOc1ccc([N+](=O)[O-])cc1Cl` gave HSF1 inh inactive, NS3 helicase inh inactive, HSF1 activator 64.6 and HSP90 refold inh inactive.
Brc1ccc2oc(-c3ccn[nH]3)cc2c1 was read as HSF1 inh inactive, NS3 helicase inh inactive, HSF1 activator 57, Lipid droplet inactive and HSP90 refold inh inactive.
For Cc1cccc(N(Cc2cc3ccccc3[nH]c2=O)C(=O)c2cccs2)c1 the results were HSF1 inh inactive, NS3 helicase inh inactive, HSF1 activator inactive, Lipid droplet inactive and HSP90 refold inh inactive.
For O=[N+]([O-])c1cc([N+](=O)[O-])c(N2CCOCC2)cc1NCc1ccccc1 the results were HSF1 inh inactive, NS3 helicase inh inactive, HSF1 activator 109, Lipid droplet inactive and HSP90 refold inh inactive.
Screening COc1cccc(NC(=O)Cn2c(=O)oc3cc(S(=O)(=O)N4CCCC4)ccc32)c1 returned HSF1 inh -56, NS3 helicase inh inactive, HSF1 activator inactive, Lipid droplet inactive and HSP90 refold inh inactive.
For CNC(=S)N1CCC(NC(=O)C(Cc2ccccc2)NC(C)=O)CC1 (stereo not drawn) the results were HSF1 inh inactive, NS3 helicase inh inactive, HSF1 activator inactive, Lipid droplet inactive and HSP90 refold inh inactive.
For Cc1cc(NC(=O)Cn2cnc3sc(C)c(-c4ccccc4)c3c2=O)no1 the results were HSF1 inh inactive, NS3 helicase inh inactive, HSF1 activator 185, Lipid droplet inactive and HSP90 refold inh inactive.
For C/C(=N\NC(=O)c1cccc(N/N=C(\C)c2ccco2)c1)c1ccco1 the results were HSF1 inh inactive, NS3 helicase inh inactive, HSF1 activator inactive, Lipid droplet inactive and HSP90 refold inh inactive.
`O=C(/C=C/c1ccc(Br)o1)Nc1nccs1` gave HSF1 inh inactive, NS3 helicase inh inactive, HSF1 activator 83, Lipid droplet inactive and HSP90 refold inh inactive.
For CN(CCCC(=O)NCc1ccc2c(c1)OCO2)S(=O)(=O)c1ccc([N+](=O)[O-])cc1 the results were HSF1 inh inactive, NS3 helicase inh inactive, HSF1 activator inactive, Lipid droplet inactive and HSP90 refold inh inactive.
`COC(=O)c1ccc(-c2ccc(/C=N/NC(=O)Cc3nnc(N)s3)o2)cc1` gave HSF1 inh inactive, NS3 helicase inh inactive, HSF1 activator inactive, Lipid droplet inactive and HSP90 refold inh inactive.
For COC(C(=O)N/N=C(\C)CC(=O)Nc1ccc(Cl)cc1C)c1ccccc1 (stereo not drawn) the results were HSF1 inh inactive, NS3 helicase inh inactive, HSF1 activator 121.8, Lipid droplet inactive and HSP90 refold inh inactive.
O=C(/C=C\c1ccco1)Nc1ccc(N2CCN(C(=O)c3ccccc3)CC2)cc1 was read as HSF1 inh inactive, NS3 helicase inh inactive, HSF1 activator 66, Lipid droplet inactive and HSP90 refold inh inactive.
Screening COc1ccc(S(=O)(=O)N2CCC(C(=O)N[C@@H](C)C(=O)NC3CCCC3)CC2)cc1 returned HSF1 inh inactive, NS3 helicase inh inactive, HSF1 activator inactive, Lipid droplet inactive and HSP90 refold inh inactive.
`CCN(CC)CCCNC(=O)c1nn2c(C(F)(F)F)cc(-c3ccccc3)nc2c1Cl` gave HSF1 inh inactive, NS3 helicase inh inactive, HSF1 activator inactive, Lipid droplet inactive and HSP90 refold inh inactive.
`CC(=O)/C(=N\Nc1ccc(Cl)cc1)Sc1nnc(-c2ccccc2)n1-c1ccccc1` gave HSF1 inh -55, NS3 helicase inh inactive, HSF1 activator inactive, Lipid droplet inactive and HSP90 refold inh inactive.
For CC(=NNC(=S)SCc1ccccc1)c1ccccn1 the results were HSF1 inh 95 and HSF1 activator 95.
`CC(NCC(O)c1ccc([N+](=O)[O-])cc1)C12CC3CC(CC(C3)C1)C2` (stereo not drawn) gave HSF1 inh inactive, NS3 helicase inh inactive, HSF1 activator inactive, Lipid droplet inactive and HSP90 refold inh inactive.
For Cc1ccc(N(Cc2cc3ccc(C)cc3[nH]c2=O)C(=O)c2cccs2)cc1 the results were HSF1 inh -85, NS3 helicase inh inactive, HSF1 activator inactive, Lipid droplet inactive and HSP90 refold inh inactive.
`CCOC(=O)c1ccc(NC(=O)C(=O)NCc2ccco2)cc1` gave HSF1 inh inactive, NS3 helicase inh inactive, HSF1 activator inactive, Lipid droplet inactive and HSP90 refold inh inactive.
Screening O=C(O)COCC(=O)N1CCc2c([nH]c3ccccc23)C1C(F)(F)F (stereo not drawn) returned HSF1 inh inactive, NS3 helicase inh inactive, HSF1 activator inactive and HSP90 refold inh inactive.
COc1cc(=O)[nH]c(SC(C)C(=O)Nc2nc3c(s2)CCCC3)n1 (stereo not drawn) was read as HSF1 inh inactive, NS3 helicase inh inactive, HSF1 activator inactive, Lipid droplet inactive and HSP90 refold inh inactive.
`CCOC(=O)c1sc(NC(=O)Nc2ccccc2)cc1C` gave HSF1 inh inactive, NS3 helicase inh inactive, HSF1 activator 82, Lipid droplet inactive and HSP90 refold inh inactive.
`O=C1c2ccccc2C(=O)C1(CO)c1ccc(OC(F)F)cc1` gave HSF1 inh inactive, NS3 helicase inh inactive, HSF1 activator inactive, Lipid droplet inactive and HSP90 refold inh inactive.
CCOC(=O)Cn1nnc(-c2cccc(OC)c2)n1 was read as HSF1 inh inactive, NS3 helicase inh inactive, HSF1 activator 67 and HSP90 refold inh inactive.
